Compounds with a hit are over-represented: about 1.3% of the library has one in this group of screens.
RAD54 branch – inhibitors of human RAD54 branch migration; inhibition, % at 10.4 µM; RAD54 Holliday junction branch migration, FAM/BHQ fluorescence; AID 602329; 360,000 compounds, 0.14% hits; Q92698;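 active = mean normalized replicate activity at least 40 and at least half of replicates scoring 40 or more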;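 note: 0% = median of neutral control wells and 100% = median of positive control wells; inhibitors cause a drop in the FAM fluorescence signal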
RAD52 inh – RAD52 (human) annealing inhibition; P43351; 360,000 compounds, 0.46% hits; recombinant RAD52 DNA annealing, FRET fluorescence; inhibition, % at 18.7 µM; AID 651710;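 active = every replicate showing at least 50% inhibition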
Target sequence (P43351 whole entry, looked up): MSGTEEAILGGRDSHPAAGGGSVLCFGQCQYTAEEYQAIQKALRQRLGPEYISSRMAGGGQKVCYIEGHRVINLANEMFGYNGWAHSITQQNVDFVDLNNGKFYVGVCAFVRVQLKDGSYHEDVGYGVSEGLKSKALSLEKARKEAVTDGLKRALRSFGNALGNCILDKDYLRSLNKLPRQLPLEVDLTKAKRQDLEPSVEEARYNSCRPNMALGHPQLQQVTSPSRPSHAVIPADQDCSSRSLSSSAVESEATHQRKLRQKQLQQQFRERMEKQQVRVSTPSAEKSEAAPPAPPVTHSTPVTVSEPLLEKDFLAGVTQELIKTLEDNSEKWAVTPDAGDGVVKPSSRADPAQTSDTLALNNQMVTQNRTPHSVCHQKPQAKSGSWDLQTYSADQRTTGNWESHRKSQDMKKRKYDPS
S100A4 MyoIIA – inhibitors of human S100A4 binding to myosin IIA peptide; AID 652163; inhibition, % at 10.7 µM; P26447; S100A4/TAMRA-MyoIIA peptide fluorescence polarization; 360,000 compounds, 0.14% hits;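 active = mean inhibition of at least 70% across replicates, with every replicate also reaching that level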
Target sequence (P26447 whole entry, looked up): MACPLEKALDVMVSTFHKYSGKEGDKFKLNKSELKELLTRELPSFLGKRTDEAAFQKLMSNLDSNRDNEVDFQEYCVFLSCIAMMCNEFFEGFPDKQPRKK
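Test system: S100A4 monomer protein; Medium: HEPES pH 7.2 with CaCl2, KCl, NaCl, DTT, Triton; Probe or stimulus: TAMRA-labelled myosin IIA heavy-chain peptide probe, 5 nM; Doses: one dose per compound; Times: polarization read 5 min after assay mix addition, stable 5–60 min; Benchmarks: neutral control DMSO, positive control TFP.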
AF4-AF9 inh – MLL-AF4/AF9 protein interaction inhibition | AlphaScreen, biotin-AF4 peptide binding to FLAG-AF9 | inhibition, % at 10 µM | 350,000 compounds, 0.47% hits | AID 651704;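 active = every replicate reaching a set inhibition limit, whatever the replicate mean, cut at about 25% in these data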;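 note: 0% = plate neutral control median and 100% = total signal loss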
GSIS activator – GLuc luminescence reporter in INS-1E cells, primary screen for activators of glucose-dependent secretion of insulin. activation, % at 16.6 µM. 370,000 compounds, 0.61% hits. INS-1E GLuc reporter insulin secretion, 2-3 h;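 active = lowest replicate activation of at least 40%, so every replicate reaches that level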;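 note: 0% = median of neutral control wells and 100% = median of IBMX positive control wells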
* = called active by the depositor; . = no result given.

SMILES	RAD54 branch	RAD52 inh	S100A4 MyoIIA	AF4-AF9 inh	GSIS activator
C[C@H](CO)N1C[C@H](C)[C@@H](CN(C)Cc2ccc(C(=O)O)cc2)OCCCC[C@H](C)Oc2ccc(NC(=O)c3ccncc3)cc2C1=O	0	96*	-1	-3	14
O=C(COC(=O)c1cccnc1Cl)Nc1cc(S(=O)(=O)N2CCCCC2)ccc1Cl	.	-10	4	1	-23
COc1ccc(OC)c(CN2CCN(C(=O)c3ccc(C)c(S(=O)(=O)Nc4ccccc4OC)c3)CC2)c1	26	1	-2	33*	-6
C[C@@H]1CCCCO[C@H](CN(C)Cc2ccc(C(=O)O)cc2)[C@@H](C)CN([C@@H](C)CO)C(=O)c2cc(NS(=O)(=O)c3ccccc3)ccc2O1	1	.	.	.	12
CCC(=O)N1[C@H](C#N)[C@H](c2ccccc2-c2cccc(C)c2)[C@H]1CO	.	-7	1	-1	-15
O=c1cc(OCc2ccccc2)cc[nH]1	-5	-4	0	75*	13
C[C@@H]1CN([C@H](C)CO)C(=O)c2cc(NC(=O)Cc3cn(C)c4ccccc34)ccc2O[C@@H]1CN(C)S(=O)(=O)c1ccccc1	-5	-32	4	1	-1
O=C(CC(NC(=O)c1ccccc1)c1ccccc1)NCc1ccccc1 (centres undefined)	-2	-4	-3	-3	-1
CCOc1cc(C2C3=C(CC(C)(C)CC3=O)OC3=C2C(=O)CC(C)(C)C3)cc([N+](=O)[O-])c1O	.	-11	5	0	16
CN(C)CCCNc1nc2cc(-c3ccn[nH]3)sc2c(=O)n1C	29	43	1	-5	.
Cc1cccc(Nc2nc(N)c(C#N)c(CC#N)c2C#N)c1	-2	.	.	.	84*
Cc1nc2ccccn2c1C(=O)N/N=C/c1ccccc1	3	14	-1	1	-3
CC(=O)Nc1ccc(C=NNc2nnc(NN=Cc3ccc(NC(C)=O)cc3)c3ccccc23)cc1	.	-15	72*	0	3
CCOC(=O)c1c(N)sc2c1CCCC2	-5	.	.	.	.
CO[C@@H]1CN(C)C(=O)c2ccc(NC(C)=O)cc2OC[C@@H](C)N(CCc2ccccc2)C[C@@H]1C	.	1	-18	1	-11
CCOc1ccc(-c2nc(CSc3nnc(N)s3)cs2)cc1OC	-14	.	.	.	57*
C[C@@H]1CN([C@H](C)CO)S(=O)(=O)c2ccc(C3=CCCCC3)cc2O[C@@H]1CN(C)C(=O)C1CCOCC1	-11	16	3	-1	-7
C/C=C/c1ccc([C@@H]2[C@@H](CO)N(C(=O)NC(C)C)[C@H]2CN(C)C(=O)CC)cc1	-5	3	7	-2	-1
Fc1ccc(C2CCNCC2COc2ccc3c(c2)OCO3)cc1 (centres undefined)	5	21	2	32*	-17
O=C(c1ccc(F)cc1)N1C[C@@H]2[C@H](c3ccccc31)[C@H](CO)N2C(=O)c1ccccc1	3	4	-2	-1	-7
COc1cccc(S(=O)(=O)Nc2ccc3c(c2)[C@@H]2C[C@@H](CC(=O)NC4CCCCC4)O[C@@H](CO)[C@@H]2O3)c1	1	0	-13	0	-13
COc1ccc(/C=N/NC(=O)CCSc2nc3ccccc3s2)cc1OC	6	-8	-4	5	54*
COc1cc(S(=O)(=O)NC2CCCCC2)ccc1Cl	8	.	.	.	8
COc1ccc2[nH]c3c(NCCN(C(C)C)C(C)C)ncnc3c2c1	32	.	.	.	.
O=C(OCn1ncc(Br)c(Br)c1=O)c1ccc(F)cc1	-9	.	.	.	.
SMILES	RAD54 branch	RAD52 inh	S100A4 MyoIIA	AF4-AF9 inh	GSIS activator
C[C@@H]1CN([C@@H](C)CO)C(=O)c2c(c3ccccc3n2C)-c2ccccc2CO[C@H]1CN(C)Cc1ccc2c(c1)OCCN2C	.	28	-7	39*	-27
CCOc1ncccc1C(=O)NCCc1ccc(S(N)(=O)=O)cc1	-5	-9	2	-4	13
Cc1cccc(NCc2ccccc2)c1	4	0	0	1	95*
C[C@H]1CN([C@@H](C)CO)C(=O)c2cc(N(C)C)ccc2O[C@@H]1CN(C)Cc1ccc(C(=O)O)cc1	.	.	.	-1	17
Cc1ccc(/C=C2\SC(=O)N(CCC(=O)N3CCN(C)CC3)C2=O)cc1	10	2	4	3	50*
O=C1N/C(=N\S(=O)(=O)Cc2ccccc2)S/C1=C/c1cccc([N+](=O)[O-])c1	-2	-18	-14	-7	-44
CCOc1ccc(C(=O)OCC(=O)Nc2cc(C)on2)cc1OCC	7	.	.	.	62*
CC(=O)NS(=O)(=O)c1cccnc1Nc1cccc(Cl)c1	0	.	.	.	.
COC(=O)C1=C(C)N(Cc2ccc(C(F)(F)F)cc2)C(=NCc2ccccc2)NC1c1cccc(F)c1 (centres undefined)	.	-11	1	5	671*
CC(C)C#Cc1cnc2c(c1)C(=O)N([C@@H](C)CO)C[C@@H](C)[C@H](CN(C)C(=O)Cc1ccncc1)O2	-2	-14	-9	0	-9
COC(=O)c1ccc(CNC(=O)CCc2c[nH]c3ccccc23)cc1	-5	-9	-1	2	50*
CS(=O)(=O)Nc1ccc2c(c1)[C@@H]1C[C@H](CC(=O)NCC3CC3)O[C@H](CO)[C@@H]1O2	13	2	22	1	8
Cc1ccc2c(c1)CCCN2C(=O)c1ccc2c(c1)OCO2	.	.	.	.	54*
O=C(Nc1ccc(N2CCCCCC2)cc1)c1ccc[nH]1	-2	4	-5	34*	13
CN(C)CCNS(=O)(=O)c1ccc(N2CCN(c3ccc(F)cc3)CC2)c([N+](=O)[O-])c1	.	12	-5	28*	0
CC1=C(C)/C(=N\OS(=O)(=O)c2ccc(C)cc2)C=CC1=O	.	.	.	.	225*
CC(=O)NC(c1cc(Cl)c2cccnc2c1O)C(C)C (centres undefined)	-5	-12	-3	11	-3
Cc1c(NC(=S)NC(=O)c2sc3ccccc3c2Cl)cccc1C(=O)O	-3	-8	0	-2	63*
CCOC(=O)N1CCN(C2=C(NS(=O)(=O)c3ccccc3)C(=O)c3ccccc3C2=O)CC1	-4	-4	-1	26*	.
Cc1ccc(Nc2nc(NCC3CCCO3)nc(N)c2[N+](=O)[O-])cc1 (centres undefined)	.	.	.	.	81*
COc1ccc(S(=O)(=O)NC2CCCCC2)cc1C	0	-21	-30	-1	43*
C[C@@H]1CN([C@@H](C)CO)C(=O)c2cc(NC(=O)CCC(F)(F)F)ccc2O[C@@H]1CN(C)S(=O)(=O)c1cccs1	18	-3	3	-3	-8
